Laboratory results as given in ChEMBL document CHEMBL1138567, “Regioselective synthesis and antimicrobial screening of novel ketocarbazolodispiropyrrolidine derivatives” (2009).

system: Salmonella enterica subsp. enterica serovar Typhi str. CT18; experiment: Antimicrobial activity against Salmonella typhi at 75 ug/ml after 24 hrs by agar diffusion method; type: functional; conditions: read-out: IZ
In short: (§1)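 Agar well diffusion: about 9 ml nutrient agar in 9 cm Petri plates, seeded with the test organism. Wells cut with a cork borer and loaded with test compound at 25–100 per ml; tetracycline as control. Plates incubated 24 h at 37 °C. Read-out is the average diameter of the inhibition zone around each well, in mm.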

Going from CN1C[C@@H](c2ccc(Cl)cc2)[C@@]2(CCc3c([nH]c4ccccc34)C2=O)[C@]12C(=O)c1cccc3cccc2c13 to COc1ccc([C@@H]2CN(C)[C@@]3(C(=O)c4cccc5cccc3c45)[C@]23CCc2c([nH]c4ccccc24)C3=O)cc1, the zone of inhibition at 75 µg/mL falls from 21 mm to 18 mm.

For CN(C)[C@@H]1C(O)=C(C(N)=O)C(=O)[C@@]2(O)C(O)=C3C(=O)c4c(O)cccc4[C@@](C)(O)[C@H]3C[C@@H]12 [TETRACYCLINE], the zone of inhibition at 75 µg/mL was 28 mm.

system: Staphylococcus aureus; experiment: Antimicrobial activity against Staphylococcus aureus at 100 ug/ml after 24 hrs by agar diffusion method; type: functional; conditions: read-out: IZ
In short: (§2)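 Agar well diffusion: petri plates (9 cm) with about 9 ml nutrient agar, seeded with the test organism. Wells cut with a cork borer and loaded with test compound at 25, 50, 75 or 100 per ml; tetracycline as control. Incubated 37 °C for 24 h; average inhibition-zone diameter around wells measured (mm).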

Going from CN1C[C@@H](c2ccc(Cl)cc2)[C@@]2(CCc3c([nH]c4ccccc34)C2=O)[C@]12C(=O)c1cccc3cccc2c13 to COc1ccc([C@@H]2CN(C)[C@@]3(C(=O)c4cccc5cccc3c45)[C@]23CCc2c([nH]c4ccccc24)C3=O)cc1, the zone of inhibition at 100 µg/mL falls from 34 mm to 30 mm.

With CN(C)[C@@H]1C(O)=C(C(N)=O)C(=O)[C@@]2(O)C(O)=C3C(=O)c4c(O)cccc4[C@@](C)(O)[C@H]3C[C@@H]12 [TETRACYCLINE] the zone of inhibition at 100 µg/mL was > 40 mm.

system: Salmonella enterica subsp. enterica serovar Typhi str. CT18; experiment: Antimicrobial activity against Salmonella typhi at 25 ug/ml after 24 hrs by agar diffusion method; type: functional; conditions: read-out: IZ; in short: as §1

CN1C[C@@H](c2ccc(Cl)cc2)[C@@]2(CCc3c([nH]c4ccccc34)C2=O)[C@]12C(=O)c1cccc3cccc2c13 and COc1ccc([C@@H]2CN(C)[C@@]3(C(=O)c4cccc5cccc3c45)[C@]23CCc2c([nH]c4ccccc24)C3=O)cc1 are the same in zone of inhibition at 25 µg/mL: 13 mm for the first, 13 mm for the second.

In the case of CN(C)[C@@H]1C(O)=C(C(N)=O)C(=O)[C@@]2(O)C(O)=C3C(=O)c4c(O)cccc4[C@@](C)(O)[C@H]3C[C@@H]12 [TETRACYCLINE], the zone of inhibition at 25 µg/mL is reported as 18 mm.

system: Proteus mirabilis; experiment: Antimicrobial activity against Proteus mirabilis at 25 ug/ml after 24 hrs by agar diffusion method; type: functional; conditions: read-out: IZ; in short: as §2

First: CN1C[C@@H](c2ccc(Cl)cc2)[C@@]2(CCc3c([nH]c4ccccc34)C2=O)[C@]12C(=O)c1cccc3cccc2c13
Second: COc1ccc([C@@H]2CN(C)[C@@]3(C(=O)c4cccc5cccc3c45)[C@]23CCc2c([nH]c4ccccc24)C3=O)cc1
The zone of inhibition at 25 µg/mL of the first is lower: 12 mm for the first, 14 mm for the second.

With CN(C)[C@@H]1C(O)=C(C(N)=O)C(=O)[C@@]2(O)C(O)=C3C(=O)c4c(O)cccc4[C@@](C)(O)[C@H]3C[C@@H]12 [TETRACYCLINE] the zone of inhibition at 25 µg/mL was 18 mm.

system: Salmonella enterica subsp. enterica serovar Typhi str. CT18; experiment: Antimicrobial activity against Salmonella typhi at 50 ug/ml after 24 hrs by agar diffusion method; type: functional; conditions: read-out: IZ; in short: as §1

First: CN1C[C@@H](c2ccc(Cl)cc2)[C@@]2(CCc3c([nH]c4ccccc34)C2=O)[C@]12C(=O)c1cccc3cccc2c13
Second: COc1ccc([C@@H]2CN(C)[C@@]3(C(=O)c4cccc5cccc3c45)[C@]23CCc2c([nH]c4ccccc24)C3=O)cc1
The zone of inhibition at 50 µg/mL of the first is higher: 16 mm for the first, 15 mm for the second.

In the case of CN(C)[C@@H]1C(O)=C(C(N)=O)C(=O)[C@@]2(O)C(O)=C3C(=O)c4c(O)cccc4[C@@](C)(O)[C@H]3C[C@@H]12 [TETRACYCLINE], the zone of inhibition at 50 µg/mL is reported as 22 mm.

system: Proteus vulgaris; experiment: Antimicrobial activity against Proteus vulgaris at 100 ug/ml after 24 hrs by agar diffusion method; type: functional; conditions: read-out: IZ; in short: as §2

First: CN1C[C@@H](c2ccc(Cl)cc2)[C@@]2(CCc3c([nH]c4ccccc34)C2=O)[C@]12C(=O)c1cccc3cccc2c13
Second: COc1ccc([C@@H]2CN(C)[C@@]3(C(=O)c4cccc5cccc3c45)[C@]23CCc2c([nH]c4ccccc24)C3=O)cc1
The zone of inhibition at 100 µg/mL of the first is higher: > 40 mm for the first, 17 mm for the second.

In the case of CN(C)[C@@H]1C(O)=C(C(N)=O)C(=O)[C@@]2(O)C(O)=C3C(=O)c4c(O)cccc4[C@@](C)(O)[C@H]3C[C@@H]12 [TETRACYCLINE], the zone of inhibition at 100 µg/mL is reported as > 40 mm.

system: Salmonella enterica subsp. enterica serovar Typhi str. CT18; experiment: Antimicrobial activity against Salmonella typhi at 100 ug/ml after 24 hrs by agar diffusion method; type: functional; conditions: read-out: IZ; in short: as §1

Compared with CN1C[C@@H](c2ccc(Cl)cc2)[C@@]2(CCc3c([nH]c4ccccc34)C2=O)[C@]12C(=O)c1cccc3cccc2c13, COc1ccc([C@@H]2CN(C)[C@@]3(C(=O)c4cccc5cccc3c45)[C@]23CCc2c([nH]c4ccccc24)C3=O)cc1 is lower in zone of inhibition at 100 µg/mL: 31 mm for the first, 26 mm for the second.

With CN(C)[C@@H]1C(O)=C(C(N)=O)C(=O)[C@@]2(O)C(O)=C3C(=O)c4c(O)cccc4[C@@](C)(O)[C@H]3C[C@@H]12 [TETRACYCLINE] the zone of inhibition at 100 µg/mL was > 40 mm.

system: Proteus mirabilis; experiment: Antimicrobial activity against Proteus mirabilis at 100 ug/ml after 24 hrs by agar diffusion method; type: functional; conditions: read-out: IZ; in short: as §2

Going from CN1C[C@@H](c2ccc(Cl)cc2)[C@@]2(CCc3c([nH]c4ccccc34)C2=O)[C@]12C(=O)c1cccc3cccc2c13 to COc1ccc([C@@H]2CN(C)[C@@]3(C(=O)c4cccc5cccc3c45)[C@]23CCc2c([nH]c4ccccc24)C3=O)cc1, the zone of inhibition at 100 µg/mL falls from 36 mm to 22 mm.

In the case of CN(C)[C@@H]1C(O)=C(C(N)=O)C(=O)[C@@]2(O)C(O)=C3C(=O)c4c(O)cccc4[C@@](C)(O)[C@H]3C[C@@H]12 [TETRACYCLINE], the zone of inhibition at 100 µg/mL is reported as > 40 mm.

system: Staphylococcus aureus; experiment: Antimicrobial activity against Staphylococcus aureus at 75 ug/ml after 24 hrs by agar diffusion method; type: functional; conditions: read-out: IZ; in short: as §2

Compared with CN1C[C@@H](c2ccc(Cl)cc2)[C@@]2(CCc3c([nH]c4ccccc34)C2=O)[C@]12C(=O)c1cccc3cccc2c13, COc1ccc([C@@H]2CN(C)[C@@]3(C(=O)c4cccc5cccc3c45)[C@]23CCc2c([nH]c4ccccc24)C3=O)cc1 is lower in zone of inhibition at 75 µg/mL: 22 mm for the first, 21 mm for the second.

For CN(C)[C@@H]1C(O)=C(C(N)=O)C(=O)[C@@]2(O)C(O)=C3C(=O)c4c(O)cccc4[C@@](C)(O)[C@H]3C[C@@H]12 [TETRACYCLINE], the zone of inhibition at 75 µg/mL was 28 mm.

system: Proteus vulgaris; experiment: Antimicrobial activity against Proteus vulgaris at 50 ug/ml after 24 hrs by agar diffusion method; type: functional; conditions: read-out: IZ; in short: as §2

Compared with CN1C[C@@H](c2ccc(Cl)cc2)[C@@]2(CCc3c([nH]c4ccccc34)C2=O)[C@]12C(=O)c1cccc3cccc2c13, COc1ccc([C@@H]2CN(C)[C@@]3(C(=O)c4cccc5cccc3c45)[C@]23CCc2c([nH]c4ccccc24)C3=O)cc1 is lower in zone of inhibition at 50 µg/mL: 18 mm for the first, 12 mm for the second.

Compound CN(C)[C@@H]1C(O)=C(C(N)=O)C(=O)[C@@]2(O)C(O)=C3C(=O)c4c(O)cccc4[C@@](C)(O)[C@H]3C[C@@H]12 [TETRACYCLINE] has a zone of inhibition at 50 µg/mL of 24 mm.

system: Proteus vulgaris; experiment: Antimicrobial activity against Proteus vulgaris at 75 ug/ml after 24 hrs by agar diffusion method; type: functional; conditions: read-out: IZ; in short: as §2

First: CN1C[C@@H](c2ccc(Cl)cc2)[C@@]2(CCc3c([nH]c4ccccc34)C2=O)[C@]12C(=O)c1cccc3cccc2c13
Second: COc1ccc([C@@H]2CN(C)[C@@]3(C(=O)c4cccc5cccc3c45)[C@]23CCc2c([nH]c4ccccc24)C3=O)cc1
The zone of inhibition at 75 µg/mL of the first is higher: 24 mm for the first, 13 mm for the second.

Work on CN(C)[C@@H]1C(O)=C(C(N)=O)C(=O)[C@@]2(O)C(O)=C3C(=O)c4c(O)cccc4[C@@](C)(O)[C@H]3C[C@@H]12 [TETRACYCLINE] yielded a zone of inhibition at 75 µg/mL of 28 mm.

system: Staphylococcus aureus; experiment: Antimicrobial activity against Staphylococcus aureus at 25 ug/ml after 24 hrs by agar diffusion method; type: functional; conditions: read-out: IZ; in short: as §2

Going from CN1C[C@@H](c2ccc(Cl)cc2)[C@@]2(CCc3c([nH]c4ccccc34)C2=O)[C@]12C(=O)c1cccc3cccc2c13 to COc1ccc([C@@H]2CN(C)[C@@]3(C(=O)c4cccc5cccc3c45)[C@]23CCc2c([nH]c4ccccc24)C3=O)cc1, the zone of inhibition at 25 µg/mL falls from 14 mm to 9 mm.

In the case of CN(C)[C@@H]1C(O)=C(C(N)=O)C(=O)[C@@]2(O)C(O)=C3C(=O)c4c(O)cccc4[C@@](C)(O)[C@H]3C[C@@H]12 [TETRACYCLINE], the zone of inhibition at 25 µg/mL is reported as 22 mm.

system: Staphylococcus aureus; experiment: Antimicrobial activity against Staphylococcus aureus at 50 ug/ml after 24 hrs by agar diffusion method; type: functional; conditions: read-out: IZ; in short: as §2

Going from CN1C[C@@H](c2ccc(Cl)cc2)[C@@]2(CCc3c([nH]c4ccccc34)C2=O)[C@]12C(=O)c1cccc3cccc2c13 to COc1ccc([C@@H]2CN(C)[C@@]3(C(=O)c4cccc5cccc3c45)[C@]23CCc2c([nH]c4ccccc24)C3=O)cc1, the zone of inhibition at 50 µg/mL falls from 18 mm to 16 mm.

For CN(C)[C@@H]1C(O)=C(C(N)=O)C(=O)[C@@]2(O)C(O)=C3C(=O)c4c(O)cccc4[C@@](C)(O)[C@H]3C[C@@H]12 [TETRACYCLINE], the zone of inhibition at 50 µg/mL was 24 mm.

system: Proteus mirabilis; experiment: Antimicrobial activity against Proteus mirabilis at 50 ug/ml after 24 hrs by agar diffusion method; type: functional; conditions: read-out: IZ; in short: as §2

CN1C[C@@H](c2ccc(Cl)cc2)[C@@]2(CCc3c([nH]c4ccccc34)C2=O)[C@]12C(=O)c1cccc3cccc2c13 and COc1ccc([C@@H]2CN(C)[C@@]3(C(=O)c4cccc5cccc3c45)[C@]23CCc2c([nH]c4ccccc24)C3=O)cc1 are the same in zone of inhibition at 50 µg/mL: 16 mm for the first, 16 mm for the second.

In the case of CN(C)[C@@H]1C(O)=C(C(N)=O)C(=O)[C@@]2(O)C(O)=C3C(=O)c4c(O)cccc4[C@@](C)(O)[C@H]3C[C@@H]12 [TETRACYCLINE], the zone of inhibition at 50 µg/mL is reported as 24 mm.

system: Proteus vulgaris; experiment: Antimicrobial activity against Proteus vulgaris at 25 ug/ml after 24 hrs by agar diffusion method; type: functional; conditions: read-out: IZ; in short: as §2

Compared with CN1C[C@@H](c2ccc(Cl)cc2)[C@@]2(CCc3c([nH]c4ccccc34)C2=O)[C@]12C(=O)c1cccc3cccc2c13, COc1ccc([C@@H]2CN(C)[C@@]3(C(=O)c4cccc5cccc3c45)[C@]23CCc2c([nH]c4ccccc24)C3=O)cc1 is lower in zone of inhibition at 25 µg/mL: 19 mm for the first, 9 mm for the second.

Work on CN(C)[C@@H]1C(O)=C(C(N)=O)C(=O)[C@@]2(O)C(O)=C3C(=O)c4c(O)cccc4[C@@](C)(O)[C@H]3C[C@@H]12 [TETRACYCLINE] yielded a zone of inhibition at 25 µg/mL of 18 mm.

system: Proteus mirabilis; experiment: Antimicrobial activity against Proteus mirabilis at 75 ug/ml after 24 hrs by agar diffusion method; type: functional; conditions: read-out: IZ; in short: as §2

First: CN1C[C@@H](c2ccc(Cl)cc2)[C@@]2(CCc3c([nH]c4ccccc34)C2=O)[C@]12C(=O)c1cccc3cccc2c13
Second: COc1ccc([C@@H]2CN(C)[C@@]3(C(=O)c4cccc5cccc3c45)[C@]23CCc2c([nH]c4ccccc24)C3=O)cc1
The zone of inhibition at 75 µg/mL of the first is higher: 24 mm for the first, 20 mm for the second.

For CN(C)[C@@H]1C(O)=C(C(N)=O)C(=O)[C@@]2(O)C(O)=C3C(=O)c4c(O)cccc4[C@@](C)(O)[C@H]3C[C@@H]12 [TETRACYCLINE], the zone of inhibition at 75 µg/mL was 28 mm.
